Compounds with a hit are over-represented: about 1.9% of the library has one in this group of screens.
ASAP1 GAP inh – inhibitors of human ASAP1 ArfGAP activity, primary screen, biochemical, fluorescence polarization; Arf-GAP with SH3 domain, ANK repeat and PH domain-containing protein 1 (Homo sapiens), …; ASAP1-stimulated ARF1 GTP hydrolysis, GDP FP detection; inhibition, % at 16.5 µM; hit rate 0.19% among 360,000; AID 624377, 2012; in the data active = inhibition above about 25%
Rtt109 HAT inh – inhibitors of C. albicans Rtt109/Vps75 HAT, primary screen, biochemical, ThioGlo CoA-SH fluorescence, plate reader; AID 540336, 2011; inhibition, % at 34.9 µM; Histone acetyltransferase RTT109 (Candida albicans (strain SC5314 / ATCC MYA-2876)), …; hit rate 0.16% among 330,000; purified Rtt109/Vps75, 4 h;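 active = inhibition of at least 50% in every replicate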
Target sequence (Q5AAJ8 whole entry, looked up): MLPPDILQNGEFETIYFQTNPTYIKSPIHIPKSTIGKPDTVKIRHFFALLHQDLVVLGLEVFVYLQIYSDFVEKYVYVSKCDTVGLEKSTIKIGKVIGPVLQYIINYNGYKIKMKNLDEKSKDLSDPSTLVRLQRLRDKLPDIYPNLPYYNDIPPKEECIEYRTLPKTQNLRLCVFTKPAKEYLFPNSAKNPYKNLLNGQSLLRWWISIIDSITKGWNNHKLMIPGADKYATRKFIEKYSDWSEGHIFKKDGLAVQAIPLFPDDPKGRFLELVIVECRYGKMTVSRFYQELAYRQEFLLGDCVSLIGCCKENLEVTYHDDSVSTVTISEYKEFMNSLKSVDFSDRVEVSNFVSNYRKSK
FGF22 binding – binders of human FGF22 protein, primary screen, FGF22 synaptogenesis inhibitor project, biophysical, thermal shift, single point; recombinant FGF22 thermal shift, SYPRO orange fluorescence; percent of sucrose octasulfate shift, DMSO zero; activity (Tm shift, normalised), % at 9.99 µM; hit rate 1.5% among 340,000;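 active = mean Tm shift, scaled 0 neutral to 100 positive control, at about 1.3% or above, every replicate too, limit read from the data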
Target sequence (Q9HCT0 whole entry, looked up): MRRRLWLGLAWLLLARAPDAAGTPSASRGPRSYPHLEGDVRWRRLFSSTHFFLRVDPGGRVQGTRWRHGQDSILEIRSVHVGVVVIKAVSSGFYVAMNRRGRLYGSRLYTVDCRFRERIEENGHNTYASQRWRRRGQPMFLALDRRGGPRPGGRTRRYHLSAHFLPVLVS
Efflux pump inh – inhibitors of Candida efflux pumps in yeast, primary screen, S. cerevisiae, Nile Red, multiplex; AID 485275, 2010; inhibition, % at 10 µM; S. cerevisiae Candida pump triplex; hit rate 0.44% among 330,000;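 active = plate passing quality check with inhibition over a set limit, or well fluorescence over plate mean plus 4 SD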;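 note: Nile Red retained in pooled yeast measured as flow cytometry median fluorescence; higher means more Nile Red kept so more efflux inhibition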
ARFGAP1 inh – inhibitors of rat ARFGAP1 GAP activity, primary screen, biochemical, fluorescence polarization, GDP tracer. ADP-ribosylation factor GTPase-activating protein 1 (Rattus norvegicus), Q62848. Arfgap1-stimulated ARF1 GTP hydrolysis, GDP FP detection. inhibition, % at 16.5 µM. hit rate 0.26% among 360,000. AID 651572, 2012;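 active = inhibition above a per-plate limit, mean inhibition of low control wells plus 3 SD, cut at about 25% in these data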
Target sequence (Q62848 1-136 limits assumed): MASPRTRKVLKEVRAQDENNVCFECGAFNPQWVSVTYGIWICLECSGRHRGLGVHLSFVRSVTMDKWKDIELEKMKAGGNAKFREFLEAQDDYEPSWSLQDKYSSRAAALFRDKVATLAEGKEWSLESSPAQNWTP
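System: truncated rat Arfgap1 GAP domain / Medium: HEPES-based buffer, pH 7.5 / Also added: N-terminally truncated human ARF1-GTP substrate / Incubation: enzyme reaction 120 min at 25 °C after 20 min preincubation / Measured by: FP of antibody-bound GDP Alexa 633 tracer, ex 620/em 688 nm / Replicates: singlicate, each compound tested once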
Cmpd fluor yeast – compound fluorescence in yeast efflux pump counter-screen. AID 588517. S. cerevisiae AD/pABC3, flow cytometry. fluorescence ratio to DMSO, % at 10 µM. hit rate 4% among 1,700. shares compounds with Efflux pump inh;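 active = fluorescence ratio to DMSO above its plate's cutoff, the plate mean ratio plus 5 SD, cut at about 210% in these data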;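 note: unstained yeast with no Nile Red so the signal is compound autofluorescence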
CaMdr1 efflux inh – inhibitors of Candida albicans Mdr1 efflux, confirmation, flow cytometry, singleplex, Cherry Pick1 set | shares compounds with Efflux pump inh | S. cerevisiae AD/CaMDR1, Nile Red efflux | inhibition, % at 10 µM | hit rate 1% among 1,700; in the data active = inhibition above about 26%;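 note: higher means more Nile Red retained so more efflux inhibition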
CaCdr2 efflux inh – inhibitors of Candida albicans Cdr2 efflux pump, confirmation, S. cerevisiae AD/CaCDR2, flow cytometry, cherry pick 1, singleplex | shares compounds with Efflux pump inh | Nile Red retention | Nile Red retention ratio vs DMSO, % at 10 µM | hit rate 4% among 1,700; in the data active = Nile Red retention ratio vs DMSO above about 190%;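 note: higher ratio means more blocking of Cdr2 efflux of the dye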
CaCdr1 efflux inh – inhibitors of Candida albicans Cdr1 efflux pump, confirmation, S. cerevisiae AD/CaCDR1, flow cytometry, cherry pick 1, singleplex. shares compounds with Efflux pump inh. hit rate 1% among 1,700. AID 588522, 2011. inhibition, % at 10 µM. Nile Red efflux;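 active = inhibition above the screen-wide mean plus twice its standard deviation, cut at about 32% in these data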
Numbers stand for hits; i = inactive; nt = no result shown.

SMILES	ASAP1 GAP inh	Rtt109 HAT inh	FGF22 binding	Efflux pump inh	ARFGAP1 inh	Cmpd fluor yeast	CaMdr1 efflux inh	CaCdr2 efflux inh	CaCdr1 efflux inh
N#Cc1cc(C(=O)c2cc(F)ccc2O)cn(-c2nccs2)c1=O	i	i	nt	6.7	i	210	i	i	i
Cc1ccc2c(c1)N(C)/C(=C/c1cccc[n+]1C)S2	i	i	i	1.2	i	i	i	i	i
O=C(O)c1ccccc1NS(=O)(=O)c1cccc2nsnc12	i	i	i	0.7	i	i	i	i	i
Cc1occc1C(=O)NCc1cccc(CNC(=O)c2ccoc2C)c1	nt	i	nt	0.3	nt	i	i	i	i
O=C(CCNC(=O)c1ccc([N+](=O)[O-])cc1)NCC1COc2ccccc2O1 (stereo unspecified)	i	nt	i	nt	i	nt	nt	nt	nt
CN(Cc1ccccc1)C(=O)COC(=O)CNS(=O)(=O)c1ccc2ccccc2c1	i	i	i	75	i	i	i	i	i
NC1=NC(=O)/C(=C/c2cn(CCC(=O)O)nc2-c2ccc(Cl)cc2)S1	i	i	i	i	i	nt	nt	nt	nt
Cc1ccc2nc(-c3ccc(NC(=O)CCS(=O)(=O)c4ccccc4)cc3)sc2c1	i	i	nt	0.5	i	i	i	i	i
Cc1ccc2cccc(S(=O)(=O)n3nc(C)cc3C)c2n1	i	i	nt	i	i	nt	nt	nt	nt
Cc1cccc(C(=O)NC(=S)Nc2ccc(Cc3ccncc3)cc2)c1	i	i	nt	0.7	i	i	i	i	i
Cc1ccc(Cc2c(C3CCCCC3)nc3c(C)cc(Br)cn23)cc1	i	nt	i	nt	i	nt	nt	nt	nt
COC(=O)c1ccc(C2OCC(C)(C)CO2)cc1	i	i	i	1.1	i	i	i	i	i
CCOc1ccc(-c2c(C(=O)N/N=C/c3ccc(C)cc3)nnn2-c2nonc2N)cc1	i	i	i	i	i	nt	nt	nt	nt
COc1ccccc1NS(=O)(=O)c1ccc(C(=O)NCC(c2ccc(F)cc2)N2CCOCC2)cc1 (stereo unspecified)	i	i	i	i	i	nt	nt	nt	nt
COc1ccc2cc(CN(CC3CCCO3)S(=O)(=O)c3ccc(C(C)=O)cc3)c(=O)[nH]c2c1 (stereo unspecified)	i	i	nt	0.3	i	i	i	i	92
COc1ccc(N2C(=O)CC(N3CCN(c4ccc(C(=O)c5cccnc5)cc4)CC3)C2=O)cc1 (stereo unspecified)	i	i	nt	9.8	i	i	i	i	i
COc1ccccc1CNC(=O)COc1ccccc1OC	i	i	nt	1.0	i	i	i	i	i
CCCOc1ccc(-c2nc(N3CCN(C)CC3)c3ccccc3n2)cc1	i	i	i	1.0	i	i	i	i	i
Cc1cc(C(=O)N/N=C/c2cccc([N+](=O)[O-])c2)c2ccccc2n1	i	i	i	8.3	i	845	60	i	i
CC(C)Cc1cc(CNC(=O)C2CCC(=O)N(Cc3cccc(C(F)(F)F)c3)C2)on1 (stereo unspecified)	i	i	i	9.2	i	i	i	i	i
OCC[n+]1ccc(/C=C/c2c[nH]c3ccccc23)cc1	i	i	i	2.5	i	429	i	i	i
COc1ccc(/C=C(/C#N)S(=O)(=O)c2ccc(C)cc2)cc1	i	i	nt	i	i	nt	nt	nt	nt
O=C(O)CC(NCc1ccco1)C(=O)OCC1CCCO1 (stereo unspecified)	i	i	nt	0.7	i	i	i	i	i
C=CCNc1nc(C(=O)OCC)nc2ccccc12	i	i	i	i	i	nt	nt	nt	nt
COc1ccc2cc1Oc1ccc(cc1)C[C@H]1c3c(cc(OC)c4c3Oc3c(ccc5c3[C@H](C2)N(C)CC5)O4)CCN1C	nt	i	nt	4.3	nt	i	i	i	i
SMILES	ASAP1 GAP inh	Rtt109 HAT inh	FGF22 binding	Efflux pump inh	ARFGAP1 inh	Cmpd fluor yeast	CaMdr1 efflux inh	CaCdr2 efflux inh	CaCdr1 efflux inh
Cc1cnc(C(=O)Nc2ccc(C)c(S(=O)(=O)N3CCCCC3)c2)cn1	i	i	i	i	i	nt	nt	nt	nt
CCC1=C(c2cc(OC)c(OC)c(OC)c2)C2(CCCC2)C(=O)O1	i	i	i	0.8	i	i	i	i	i
Cn1c(SCC(=O)N/N=C/c2ccc([N+](=O)[O-])s2)nnc1-c1ccc(Cl)cc1	i	i	nt	15.8	i	i	i	i	i
Cc1ccn2c(C(=O)CSc3ccc(Cl)cc3Cl)c(C)nc2c1	nt	i	nt	i	nt	nt	nt	nt	nt
O=[N+]([O-])c1ccc([C@H](O)[C@H](CO)N=Cc2ccccc2O)cc1	i	i	nt	i	i	nt	nt	nt	nt
COc1ccccc1N1CCN(/N=C/c2cc(OC)c(O)c(OC)c2)CC1	i	i	i	i	i	nt	nt	nt	nt
O=C(NC1CCS(=O)(=O)C1)c1cccc(S(=O)(=O)N2CCCCCC2)c1 (stereo unspecified)	i	i	i	i	i	nt	nt	nt	nt
S=C(Nc1ccc(Cl)cc1Cl)N1CCCCC1	i	i	nt	16	i	i	i	i	i
CCCNC(=O)C[C@@H]1C[C@@H]2c3cc(NC(=O)NC4CCCCC4)ccc3O[C@@H]2[C@H](CO)O1	nt	nt	i	nt	nt	nt	nt	nt	nt
Cc1cccc(C)c1NC(=O)CCCSc1nnc(N)s1	i	i	i	i	i	nt	nt	nt	nt
CCn1c(SCC(=O)Nc2nccs2)nnc1C1CC1	i	i	i	i	i	nt	nt	nt	nt
COc1ccccc1C1CCN(Cc2c(C)[nH]c3ccccc23)CC1	i	i	i	0.9	i	i	i	i	i

Source: PubChem BioAssay (several laboratories)
